Test results: article PMC8941156 (Heliyon, 2022)

Legend:
[1] = Stability of rubraxanthone in mice plasma; type: in vitro ADME; conditions: for freeze–thaw stability, % diff: mice plasma, three freeze–thaw rounds
Procedure, shortened: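 Blank mouse plasma was spiked at medium and high QC levels, extracted by acetonitrile precipitation with α-mangostin internal standard, and quantified by UHPLC-DAD at 243 nm. For freeze–thaw, four replicate samples per level went through three cycles. Post-preparative and plasma stability came from eight replicates per level. Results are given as % difference.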

[2] = Single dose oral pharmacokinetic study of rubraxanthone in mice; type: in vivo; conditions: mouse, plasma, 700 mg/kg
Procedure, shortened: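 Mice (7–8 weeks, 20 ± 5 g) were given a fresh suspension in virgin coconut oil orally. Under isoflurane, mandibular-vein blood was taken from six mice per time point over 0–24 h into lithium heparin, and plasma was stored at −80 °C. Plasma was extracted by acetonitrile precipitation with α-mangostin internal standard and read by UHPLC-DAD (0.128–5 µg/mL calibration). Non-compartmental analysis used trapezoidal AUC and Ke from log-linear regression of the last four points (3–5.5 h), reported as mean ± SD.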

freeze–thaw stability, % diff ([1]; HC sample (3.750 μg/mL)): 5.9%
freeze–thaw stability, % diff ([1]; MC sample (2.067 μg/mL)): 0.49%
post-preparative and plasma stability ([1]; plasma kept at ambient temperature for 24 h before or after extraction vs plasma kept at -20 °C, MC and HC samples): stable
CL/F [2]: 18.7 mL/min/kg
Tmax [2]: 1.5 ± 0.99 h
half-life [2]: 6.72 ± 1.29 h
k el [2]: 2.78e-05 s⁻¹
Structure (SMILES): COc1c(O)cc2oc3cc(O)cc(O)c3c(=O)c2c1C/C=C(\C)CCC=C(C)C [rubraxanthone, 1,3,6,trihydroxy-8-geranyl-7-methoxy xanthone]
